ChEMBL document CHEMBL4813992, “Ring closure strategy leads to potent RIPK3 inhibitors” (Eur J Med Chem, 2021)
Values belong to the compound of their own block, whether it stands above or below them. Activity calls are given as the source filed them. The calls are words filed in the database; no cut-off is given here.

Key:
HT-29 [1] = assay: Anti-necroptotic activity in human HT-29 cells assessed as inhibition of TNFalpha/Z-VAD-fmk (TSZ)-induced necroptosis by measuring increase in cell viability by celltiter-glo luminescent cell viability assay; assay type: functional, cell-based
Summary of the method: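 HT-29 cells or MEFs were pretreated with compound or DMSO for 1 h, then stimulated with TNF (20 ng/mL), Smac mimetic (100 nM) and z-VAD. Viability was read as ATP level by CellTiter-Glo (24 h per methods; 40 h per legends). EC50 is the geometric mean of at least two runs ± SEM.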

HT-29 [2] = assay: Cytotoxicity against human HT-29 cells assessed as cell death at 20 uM by celltiter-glo luminescent cell viability assay; assay type: cell-based; settings: ht-29, 20 µM
Summary of the method: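 HT-29 cells were given a compound concentration gradient without TSZ stimulation. Viability was read as ATP level by luminescence. Cell death above 30% at 20 µM was scored as significant toxicity.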

[3] = biological target: Receptor-interacting serine/threonine-protein kinase 2 (Homo sapiens) (UniProt O43353); assay: Inhibition of RIPK2 (unknown origin) at 10 uM
Receptor-interacting serine/threonine-protein kinase 2 (Homo sapiens), sequence (O43353 whole entry): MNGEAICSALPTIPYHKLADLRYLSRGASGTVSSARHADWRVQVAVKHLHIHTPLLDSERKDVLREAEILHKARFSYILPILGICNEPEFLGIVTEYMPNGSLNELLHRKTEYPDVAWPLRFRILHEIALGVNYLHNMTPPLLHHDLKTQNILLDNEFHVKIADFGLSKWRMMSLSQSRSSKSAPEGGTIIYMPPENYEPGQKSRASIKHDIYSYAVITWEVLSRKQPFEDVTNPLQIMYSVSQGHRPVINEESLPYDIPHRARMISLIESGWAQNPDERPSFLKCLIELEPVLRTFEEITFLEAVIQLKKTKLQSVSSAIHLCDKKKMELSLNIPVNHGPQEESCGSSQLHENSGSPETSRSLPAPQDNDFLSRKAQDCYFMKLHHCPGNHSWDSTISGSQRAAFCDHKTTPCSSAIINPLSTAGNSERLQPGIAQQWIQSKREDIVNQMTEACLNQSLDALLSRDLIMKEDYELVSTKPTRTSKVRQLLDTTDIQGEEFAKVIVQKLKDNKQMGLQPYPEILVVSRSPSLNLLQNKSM

MEF = assay: Anti-necroptotic activity in mouse MEF cells assessed as inhibition of TNFalpha/Smac mimetic/Z-VAD-fmk (TSZ)-induced necroptosis by measuring increase in cell viability by celltiter-glo luminescent cell viability assay
Activin receptor type-1B = Activin receptor type-1B (Homo sapiens, UniProt P36896); assay: Inhibition of human ALK4 using ATP as substrate incubated for 120 mins by ADP-glo based luminescence assay
Activin receptor type-1B, sequence (P36896 whole entry): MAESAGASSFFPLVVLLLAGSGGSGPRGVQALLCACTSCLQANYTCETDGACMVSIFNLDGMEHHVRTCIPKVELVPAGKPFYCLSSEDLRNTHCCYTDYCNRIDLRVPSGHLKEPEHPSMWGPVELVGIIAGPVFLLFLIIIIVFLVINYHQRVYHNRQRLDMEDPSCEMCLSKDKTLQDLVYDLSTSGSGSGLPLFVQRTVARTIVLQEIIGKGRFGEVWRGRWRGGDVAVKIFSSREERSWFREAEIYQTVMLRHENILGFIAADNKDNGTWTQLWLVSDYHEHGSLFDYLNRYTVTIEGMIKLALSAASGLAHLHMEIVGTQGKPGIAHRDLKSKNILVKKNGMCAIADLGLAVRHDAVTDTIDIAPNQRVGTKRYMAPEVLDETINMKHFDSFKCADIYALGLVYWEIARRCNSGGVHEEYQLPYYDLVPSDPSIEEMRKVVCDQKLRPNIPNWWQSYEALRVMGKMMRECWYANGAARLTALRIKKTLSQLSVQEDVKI

[4] = biological target: Receptor-interacting serine/threonine-protein kinase 3 (Homo sapiens, UniProt Q9Y572); assay: Binding affinity to human wild type RIPK3 (M1/Q307) expressed in bacterial expression system by Kinomescan method
Summary of the method: (§1)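 KINOMEscan competition binding assay. Kinases were expressed as tags on T7 phage grown in E. coli BL21, or produced in HEK-293 cells and DNA-tagged. Kinase, ligand-loaded streptavidin beads and compound were combined in binding buffer (20% SeaBlock, 0.17x PBS, 0.05% Tween 20, 6 mM DTT) for 1 h at room temperature with shaking. Bound kinase was read by qPCR.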

[5] = biological target: Receptor-interacting serine/threonine-protein kinase 1 (Homo sapiens, UniProt Q13546); assay: Binding affinity to human wild type RIPK1 (M1/K305) expressed in bacterial expression system by Kinomescan method; summary of the method: as §1
Receptor-interacting serine/threonine-protein kinase 1, sequence (Q13546 whole entry): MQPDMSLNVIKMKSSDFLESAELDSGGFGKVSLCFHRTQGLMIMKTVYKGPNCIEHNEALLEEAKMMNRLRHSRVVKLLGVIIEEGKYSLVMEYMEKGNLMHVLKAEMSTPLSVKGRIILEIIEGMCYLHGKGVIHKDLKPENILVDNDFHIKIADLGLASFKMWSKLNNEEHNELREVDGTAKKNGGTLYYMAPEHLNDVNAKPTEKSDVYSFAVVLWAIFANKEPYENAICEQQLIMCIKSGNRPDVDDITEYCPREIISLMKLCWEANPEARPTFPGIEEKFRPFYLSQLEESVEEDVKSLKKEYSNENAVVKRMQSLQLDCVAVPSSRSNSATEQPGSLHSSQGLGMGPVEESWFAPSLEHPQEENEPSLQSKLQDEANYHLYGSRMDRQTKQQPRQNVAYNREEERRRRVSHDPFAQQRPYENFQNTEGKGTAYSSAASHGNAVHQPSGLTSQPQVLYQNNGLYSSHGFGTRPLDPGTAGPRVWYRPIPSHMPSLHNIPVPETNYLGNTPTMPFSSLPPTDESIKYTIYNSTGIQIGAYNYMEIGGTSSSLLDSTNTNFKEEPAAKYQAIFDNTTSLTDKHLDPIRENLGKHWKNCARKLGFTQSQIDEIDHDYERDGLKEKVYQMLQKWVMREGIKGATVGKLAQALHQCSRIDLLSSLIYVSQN

[6] = biological target: Receptor-interacting serine/threonine-protein kinase 1 (Homo sapiens) (UniProt Q13546); assay: Inhibition of human RIPK1 using ATP and substrate at 10 uM incubated for 120 mins by ADP-glo based luminescence assay
Receptor-interacting serine/threonine-protein kinase 1 (Homo sapiens), sequence (Q13546 whole entry): as above

[7] = biological target: Epidermal growth factor receptor (Homo sapiens, UniProt P00533); assay: Inhibition of EGFR (unknown origin) using FAM-labeled peptide as substrate preincubated for 10 mins followed by substrate addition measured after 60 mins in presence of ATP by caliper mobility shift assay
Epidermal growth factor receptor, sequence (P00533 whole entry): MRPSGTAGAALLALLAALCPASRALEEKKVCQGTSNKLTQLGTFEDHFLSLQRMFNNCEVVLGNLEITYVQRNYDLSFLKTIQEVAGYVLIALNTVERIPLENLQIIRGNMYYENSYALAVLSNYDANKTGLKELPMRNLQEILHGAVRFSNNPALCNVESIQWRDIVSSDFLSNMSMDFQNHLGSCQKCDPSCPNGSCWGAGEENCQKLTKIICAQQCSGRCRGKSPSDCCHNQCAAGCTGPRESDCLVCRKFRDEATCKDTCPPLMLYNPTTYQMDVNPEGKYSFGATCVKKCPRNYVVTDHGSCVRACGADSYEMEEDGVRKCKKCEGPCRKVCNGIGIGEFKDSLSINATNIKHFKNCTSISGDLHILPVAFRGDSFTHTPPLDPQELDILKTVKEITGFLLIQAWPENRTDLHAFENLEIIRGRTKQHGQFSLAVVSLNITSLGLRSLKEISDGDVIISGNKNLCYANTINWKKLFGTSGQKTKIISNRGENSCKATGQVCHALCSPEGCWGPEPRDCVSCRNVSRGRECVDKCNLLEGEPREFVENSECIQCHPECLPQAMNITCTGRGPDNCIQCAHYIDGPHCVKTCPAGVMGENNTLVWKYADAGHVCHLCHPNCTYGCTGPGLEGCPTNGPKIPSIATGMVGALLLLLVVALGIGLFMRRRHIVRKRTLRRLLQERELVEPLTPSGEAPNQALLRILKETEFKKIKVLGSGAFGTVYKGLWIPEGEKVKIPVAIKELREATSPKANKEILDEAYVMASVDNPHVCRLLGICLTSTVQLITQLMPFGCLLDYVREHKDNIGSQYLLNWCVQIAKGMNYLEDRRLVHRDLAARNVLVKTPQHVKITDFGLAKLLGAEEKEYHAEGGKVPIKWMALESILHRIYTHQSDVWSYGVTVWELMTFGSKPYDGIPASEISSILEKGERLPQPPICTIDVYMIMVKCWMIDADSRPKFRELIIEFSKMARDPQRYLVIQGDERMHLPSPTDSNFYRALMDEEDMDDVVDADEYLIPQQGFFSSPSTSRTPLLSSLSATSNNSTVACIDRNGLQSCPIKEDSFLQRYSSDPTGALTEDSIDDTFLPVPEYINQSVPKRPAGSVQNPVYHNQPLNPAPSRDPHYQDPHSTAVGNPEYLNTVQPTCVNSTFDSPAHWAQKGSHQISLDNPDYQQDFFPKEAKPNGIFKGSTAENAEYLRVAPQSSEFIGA

[8] = biological target: Platelet-derived growth factor receptor alpha (Homo sapiens, UniProt P16234); assay: Inhibition of PDGFRA (unknown origin) using FAM-labeled peptide as substrate preincubated for 10 mins followed by substrate addition measured after 60 mins in presence of ATP by caliper mobility shift assay
Platelet-derived growth factor receptor alpha, sequence (P16234 whole entry): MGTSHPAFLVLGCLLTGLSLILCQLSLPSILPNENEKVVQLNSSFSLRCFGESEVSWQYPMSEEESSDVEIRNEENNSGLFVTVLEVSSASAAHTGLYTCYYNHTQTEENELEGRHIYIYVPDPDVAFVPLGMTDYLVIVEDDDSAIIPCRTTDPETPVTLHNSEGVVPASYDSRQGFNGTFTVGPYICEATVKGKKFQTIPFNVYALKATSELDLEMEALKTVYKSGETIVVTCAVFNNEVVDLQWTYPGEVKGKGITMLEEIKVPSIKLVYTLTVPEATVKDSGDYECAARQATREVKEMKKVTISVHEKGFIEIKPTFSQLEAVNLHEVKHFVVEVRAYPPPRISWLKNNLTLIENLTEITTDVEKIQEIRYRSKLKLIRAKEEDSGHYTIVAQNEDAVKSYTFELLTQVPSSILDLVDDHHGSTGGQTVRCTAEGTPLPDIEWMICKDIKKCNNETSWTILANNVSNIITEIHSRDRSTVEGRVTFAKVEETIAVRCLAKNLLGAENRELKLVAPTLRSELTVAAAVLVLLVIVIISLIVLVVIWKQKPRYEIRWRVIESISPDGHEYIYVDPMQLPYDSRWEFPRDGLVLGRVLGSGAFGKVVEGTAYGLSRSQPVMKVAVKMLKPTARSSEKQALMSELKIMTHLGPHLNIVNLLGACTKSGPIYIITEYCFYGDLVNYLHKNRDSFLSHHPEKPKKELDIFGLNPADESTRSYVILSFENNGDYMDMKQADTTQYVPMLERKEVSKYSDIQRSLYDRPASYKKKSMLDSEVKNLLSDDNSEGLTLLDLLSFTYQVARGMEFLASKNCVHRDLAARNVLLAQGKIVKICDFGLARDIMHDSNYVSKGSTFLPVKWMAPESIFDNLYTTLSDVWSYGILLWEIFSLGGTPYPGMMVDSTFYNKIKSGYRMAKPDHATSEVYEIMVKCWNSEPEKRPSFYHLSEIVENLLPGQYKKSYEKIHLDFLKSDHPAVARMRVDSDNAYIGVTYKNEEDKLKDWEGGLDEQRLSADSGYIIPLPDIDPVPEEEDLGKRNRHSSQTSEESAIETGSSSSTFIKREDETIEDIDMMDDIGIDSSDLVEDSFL

CDK4/Cyclin D3 = CDK4/Cyclin D3 (Homo sapiens, UniProt P11802); assay: Inhibition of CDK4/Cyclin D3 (unknown origin) using FAM-labeled peptide as substrate preincubated for 10 mins followed by substrate addition measured after 60 mins in presence of ATP by caliper mobility shift assay; assay type: protein-complex assay
[9] = biological target: Serine/threonine-protein kinase B-raf (Homo sapiens, UniProt P15056); assay: Inhibition of BRAF (unknown origin) in presence of ATP by Lanthascreen TR-FRET assay
[10] = biological target: Serine/threonine-protein kinase mTOR (Homo sapiens, UniProt P42345); assay: Inhibition of mTOR (unknown origin) using ATP as substrate after 60 mins by Lance ultra assay
[11] = biological target: Phosphatidylinositol 4,5-bisphosphate 3-kinase catalytic subunit alpha isoform (Homo sapiens, UniProt P42336); assay: Inhibition of human PI3Kalpha using ATP as substrate at 25 uM incubated for 60 mins by ADP-glo based luminescence assay
CYP1A2 = CYP1A2 (Homo sapiens, UniProt P05177); assay: Inhibition of CYP1A2 (unknown origin) at 10 uM incubated for 20 mins by LC-MS/MS analysis; assay type: ADME
CYP2C9 = CYP2C9 (Homo sapiens, UniProt P11712); assay: Inhibition of CYP2C9 (unknown origin) at 10 uM incubated for 20 mins by LC-MS/MS analysis; assay type: ADME
CYP2C9, sequence (P11712 whole entry): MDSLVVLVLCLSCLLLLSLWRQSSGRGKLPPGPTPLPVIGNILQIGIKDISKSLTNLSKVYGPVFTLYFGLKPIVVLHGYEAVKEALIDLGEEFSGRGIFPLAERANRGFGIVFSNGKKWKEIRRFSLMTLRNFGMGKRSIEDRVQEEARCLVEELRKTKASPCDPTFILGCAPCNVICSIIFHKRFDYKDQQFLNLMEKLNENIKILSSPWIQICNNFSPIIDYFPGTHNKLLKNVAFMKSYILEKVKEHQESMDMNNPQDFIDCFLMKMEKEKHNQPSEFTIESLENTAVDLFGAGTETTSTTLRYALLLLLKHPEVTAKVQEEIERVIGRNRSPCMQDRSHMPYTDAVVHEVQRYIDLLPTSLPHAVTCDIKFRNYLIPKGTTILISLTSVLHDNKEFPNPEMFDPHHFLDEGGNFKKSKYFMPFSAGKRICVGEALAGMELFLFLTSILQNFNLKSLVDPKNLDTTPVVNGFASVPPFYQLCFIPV

CYP2C19 = CYP2C19 (Homo sapiens, UniProt P33261); assay: Inhibition of CYP2C19 (unknown origin) at 10 uM incubated for 20 mins by LC-MS/MS analysis; assay type: ADME
CYP2D6 = CYP2D6 (Homo sapiens, UniProt P10635); assay: Inhibition of CYP2D6 (unknown origin) at 10 uM incubated for 20 mins by LC-MS/MS analysis; assay type: ADME
CYP3A4 [12] = biological target: T1, CYP3A4 (Homo sapiens, UniProt P08684); assay: Inhibition of CYP3A4 (unknown origin) at 10 uM using midazolam as substrate incubated for 20 mins by LC-MS/MS analysis; assay type: ADME; settings: probe midazolam
T1 sequence (P08684 whole entry): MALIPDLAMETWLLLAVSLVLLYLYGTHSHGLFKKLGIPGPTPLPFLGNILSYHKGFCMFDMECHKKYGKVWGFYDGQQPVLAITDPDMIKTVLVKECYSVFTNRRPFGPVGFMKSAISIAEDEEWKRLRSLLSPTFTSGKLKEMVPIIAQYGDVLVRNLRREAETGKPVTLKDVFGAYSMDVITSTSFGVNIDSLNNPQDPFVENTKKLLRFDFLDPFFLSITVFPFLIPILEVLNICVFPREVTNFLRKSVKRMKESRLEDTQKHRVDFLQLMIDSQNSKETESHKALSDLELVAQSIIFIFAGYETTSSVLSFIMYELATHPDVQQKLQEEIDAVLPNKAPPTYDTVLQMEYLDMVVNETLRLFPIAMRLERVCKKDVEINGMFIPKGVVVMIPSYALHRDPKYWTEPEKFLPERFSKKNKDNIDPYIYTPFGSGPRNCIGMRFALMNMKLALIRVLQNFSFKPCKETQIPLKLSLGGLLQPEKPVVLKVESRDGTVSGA

CYP3A4 [13] = biological target: T1, CYP3A4; assay: Inhibition of CYP3A4 (unknown origin) at 10 uM using testosterone as substrate incubated for 20 mins by LC-MS/MS analysis; assay type: ADME; settings: probe testosterone
[14] = biological target: Voltage-gated inwardly rectifying potassium channel KCNH2 (Homo sapiens, UniProt Q12809); assay: Inhibition of human ERG expressed in CHO-K1 cells by QPatch - automated patch-clamp technology; assay type: cell-based
[15] = Protein binding in human plasma by LC-MS/MS analysis; assay type: ADME, cell-free; settings: read-out: PPB (converted)
[16] = Protein binding in rat plasma by LC-MS/MS analysis; assay type: ADME, cell-free; settings: read-out: PPB (converted)
[17] = Protein binding in mouse plasma by LC-MS/MS analysis; assay type: ADME, cell-free; settings: read-out: PPB (converted)
[18] = Apparent permeability of the compound across apical to basolateral side in human Caco-2 cells; assay type: ADME, cell-based; settings: read-out: permeability
[19] = Apparent permeability of the compound across basolateral to apical side in human Caco-2 cells; assay type: ADME, cell-based; settings: read-out: permeability
[20] = Efflux ratio of apparent permeability across basolateral to apical side over apical to basolateral side in human Caco-2 cells; assay type: ADME, cell-based
[21] = Metabolic stability in human liver microsomes assessed as half life by LC-MS/MS analysis; assay type: ADME, Microsome
[22] = Metabolic stability in mouse liver microsomes assessed as half life by LC-MS/MS analysis; assay type: ADME, Microsome
[23] = Metabolic stability in human liver microsomes assessed as intrinsic clearance by LC-MS/MS analysis; assay type: ADME, Microsome
[24] = Metabolic stability in mouse liver microsomes assessed as intrinsic clearance by LC-MS/MS analysis; assay type: ADME, Microsome
Mus musculus [25] = assay: Anti-necroptosis activity against TNFalpha-induced C57BL/6J mouse systemic inflammatory response syndrome model assessed as reduction in hypothermia at 5 mg/kg, ip measured after 15 mins; assay type: functional, organism-based
Summary of the method: (§2)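 C57BL/6 mice were given vehicle (sterile PBS with 40% PEG400) or compound at 5 mg/kg i.p. about 15 min before i.v. mouse TNFa ([…]). Body temperature and survival were monitored. Temperature changes are shown as means ± SEM per group.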

Mus musculus [26] = assay: Anti-necroptosis activity against TNFalpha-induced C57BL/6J mouse systemic inflammatory response syndrome model assessed as reduction in lethal shock at 5 mg/kg, ip measured after 15 mins; assay type: functional, organism-based; summary of the method: as §2
Mus musculus [27] = assay: Antiinflammatory activity in TNFalpha-induced C57BL/6J mouse systemic inflammatory response syndrome model assessed as reduction in IL-6 production in serum at 5 mg/kg, ip measured 4 hrs after TNFalpha stimulation by ELISA; assay type: functional, organism-based
Summary of the method: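 C57BL/6 mice were dosed i.p. at 5 mg/kg in PBS/40% PEG400 about 15 min before i.v. mouse TNFa ([…]). Mice were killed 4 h after TNFa and serum IL-6 was measured by ELISA.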

[28] = biological target: Mixed lineage kinase domain-like protein (Homo sapiens) (UniProt Q8NB16); assay: Inhibition of MLKL (unknown origin) polymerization

Structure (SMILES): O=C1CS(=O)(=O)c2cc3c(Nc4ccc5scnc5c4)ccnc3cc21
EC50 (HT-29 [1]): 3810 nM

Structure (SMILES): Cc1ccc(O)cc1Nc1ccnc2cc3c(cc12)S(=O)(=O)C(C)(C)C3=O
EC50 (HT-29 [1]): 430 nM | Activity (HT-29 [2]): > 30%

Structure (SMILES): C=C1c2cc3nccc(Nc4ccc5scnc5c4)c3cc2S(=O)(=O)C1(C)C
EC50 (HT-29 [1]): 1030 nM

Structure (SMILES): CC1(O)c2cc3nccc(Nc4ccc5scnc5c4)c3cc2S(=O)(=O)C1(C)C (stereo not drawn)
EC50 (HT-29 [1]): > 20000 nM

Structure (SMILES): CC1(C)C(=O)c2cc3nccc(Nc4cc(O)ccc4F)c3cc2S1(=O)=O
EC50 (HT-29 [1]): 330 nM | Activity (HT-29 [2]): > 30%

Structure (SMILES): Cc1n[nH]c(Nc2ccnc3cc4c(cc23)S(=O)(=O)C(C)(C)C4=O)c1C
EC50 (HT-29 [1]): > 20000 nM

Structure (SMILES): CC1(C)C(=O)c2cc3nccc(Nc4cc(O)c(F)cc4F)c3cc2S1(=O)=O
EC50 (HT-29 [1]): 1030 nM | Activity (HT-29 [2]): > 30%

Structure (SMILES): O=S1(=O)CC2(CCCO2)c2cc3nccc(Nc4ccc5scnc5c4)c3cc21 (stereo not drawn)
EC50 (HT-29 [1]): 3960 nM

inhibition [3]: Active
Structure (SMILES): CC(C)S(=O)(=O)c1ccc2nccc(Nc3ccc4scnc4c3)c2c1
EC50 (HT-29 [1]): 1510 nM | EC50 (MEF): 2510 nM

Structure (SMILES): CCC1(C)C(=O)c2cc3nccc(Nc4ccc5scnc5c4)c3cc2S1(=O)=O (stereo not drawn)
EC50 (HT-29 [1]): > 20000 nM

Structure (SMILES): O=S1(=O)CC2(COC2)c2cc3nccc(Nc4ccc5scnc5c4)c3cc21
EC50 (HT-29 [1]): > 20000 nM

Structure (SMILES): O=S1(=O)CCc2cc3nccc(Nc4ccc5scnc5c4)c3cc21
EC50 (HT-29 [1]): 2280 nM

Structure (SMILES): CC1(C)C(O)(C2CC2)c2cc3nccc(Nc4ccc5scnc5c4)c3cc2S1(=O)=O (stereo not drawn)
EC50 (HT-29 [1]): > 20000 nM

Structure (SMILES): CC1(C)C(=O)c2cc3nccc(Nc4ccc5scnc5c4)c3cc2S1(=O)=O
EC50 (HT-29 [1]): 2230 nM

Structure (SMILES): CC1(C)C(O)c2cc3nccc(Nc4ccc5scnc5c4)c3cc2S1(=O)=O (stereo not drawn)
EC50 (HT-29 [1]): 2190 nM

Structure (SMILES): CC1(CC2CC2)C(=O)c2cc3nccc(Nc4ccc5scnc5c4)c3cc2S1(=O)=O (stereo not drawn)
EC50 (HT-29 [1]): > 20000 nM

Structure (SMILES): CC1(C)C(=O)c2cc3nccc(Nc4n[nH]c5ccc(F)cc45)c3cc2S1(=O)=O
EC50 (HT-29 [1]): > 20000 nM

Structure (SMILES): CC1COC2(CS(=O)(=O)c3cc4c(Nc5ccc6scnc6c5)ccnc4cc32)O1 (stereo not drawn)
EC50 (HT-29 [1]): 1070 nM

IC50 (Activin receptor type-1B): 158 nM
Structure (SMILES): O=C(O)c1ccc(-c2nc(-c3ccc4c(c3)OCO4)c(-c3ccccn3)[nH]2)cc1

Kd [4]: 7.2 nM | Kd [5]: 5950 nM | inhibition [6]: inactive | IC50 [7]: > 10000 nM | IC50 [8]: 152 nM | IC50 (CDK4/Cyclin D3): > 10000 nM | IC50 [9]: 1360 nM | IC50 [10]: > 10000 nM | IC50 [11]: 7770 nM | inhibition at 20 min, 10 µM (CYP1A2): 37% | inhibition at 20 min, 10 µM (CYP2C9): -6.33% | inhibition at 20 min, 10 µM (CYP2C19): 19.9% | inhibition at 20 min, 10 µM (CYP2D6): -5.26% | inhibition at 20 min, 10 µM (CYP3A4 [12]): -13.7% | inhibition at 20 min, 10 µM (CYP3A4 [13]): 9.6% | fraction unbound [15]: 0.029 | fraction unbound [16]: 0.013 | fraction unbound [17]: 0.027 | Papp A→B [18]: 35.2 ×10⁻⁶ cm/s | Papp B→A [19]: 25.3 ×10⁻⁶ cm/s | efflux ratio [20]: 0.72 | half-life [21]: 28.8 min | half-life [22]: 20.3 min | CLH [23]: 60.5 mL/min/kg | CLH [24]: 269 mL/min/kg | inhibition [28]: inactive | inhibition [3]: Active | IC50 (Activin receptor type-1B): 3740 nM
Structure (SMILES): O=S1(=O)CC2(OCCO2)c2cc3nccc(Nc4ccc5scnc5c4)c3cc21
EC50 (HT-29 [1]): 420 nM | IC50 [14]: > 30000 nM | Activity (Mus musculus [25]): Active | Activity (Mus musculus [26]): Active | Activity (Mus musculus [27]): Active | EC50 (MEF): 540 nM
